Reference: ChEMBL document CHEMBL5036356, “Spatial Distribution and Stability of Cholinesterase Inhibitory Protoberberine Alkaloids from Papaver setiferum” (J Nat Prod, 2022)

What was measured:
Acetylcholinesterase [1] = biological target: Acetylcholinesterase (Homo sapiens, UniProt P22303); test: Inhibition of human recombinant AChE using acetylthiocholine chloride as substrate incubated for 5 mins by DTNB reagent based Ellman's method
Outline: (§1)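 Enzyme stocks (commercial eel AChE, human recombinant AChE or horse serum BChE) at 0.0075 U/mL in 100 mM potassium phosphate, pH 7.4, added to start the reaction. Acetylthiocholine chloride 1 mM and DTNB 0.5 mM final. Compounds were taken from 5 mg/mL methanol stocks and serially diluted in buffer, with methanol blanks. Rate read at 405 nm, 25 °C, for 5 min. IC50 reported as mean ± SEM of at least three repeats.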

Acetylcholinesterase [2] = biological target: Acetylcholinesterase (Electrophorus electricus, UniProt O42275); test: Inhibition of electrical eel AChE using acetylthiocholine chloride as substrate incubated for 5 mins by DTNB reagent based Ellman's method; outline: as §1
Chain of Acetylcholinesterase (Electrophorus electricus, UniProt O42275) (O42275 whole entry): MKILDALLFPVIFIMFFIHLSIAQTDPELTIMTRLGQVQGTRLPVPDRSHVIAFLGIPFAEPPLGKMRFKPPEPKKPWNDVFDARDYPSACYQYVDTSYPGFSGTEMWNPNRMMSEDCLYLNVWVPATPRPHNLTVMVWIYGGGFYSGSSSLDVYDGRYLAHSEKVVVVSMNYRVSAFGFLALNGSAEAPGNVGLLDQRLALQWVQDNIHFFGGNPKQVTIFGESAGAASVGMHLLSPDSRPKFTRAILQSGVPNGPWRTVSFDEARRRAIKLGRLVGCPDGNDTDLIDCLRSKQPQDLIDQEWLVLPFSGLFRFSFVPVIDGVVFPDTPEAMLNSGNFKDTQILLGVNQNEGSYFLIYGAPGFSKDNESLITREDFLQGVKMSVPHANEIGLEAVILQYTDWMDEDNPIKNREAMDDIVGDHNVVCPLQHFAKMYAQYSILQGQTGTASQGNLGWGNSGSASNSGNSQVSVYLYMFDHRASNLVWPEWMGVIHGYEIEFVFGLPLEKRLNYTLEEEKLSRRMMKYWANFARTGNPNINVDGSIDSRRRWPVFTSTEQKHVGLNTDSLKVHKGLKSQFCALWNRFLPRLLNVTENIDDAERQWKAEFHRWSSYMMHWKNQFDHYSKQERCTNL

Cholinesterase = Cholinesterase (Equus caballus, UniProt P81908); test: Inhibition of horse serum BChE incubated for 5 mins by DTNB reagent based Ellman's method
Chain of Cholinesterase (P81908 whole entry): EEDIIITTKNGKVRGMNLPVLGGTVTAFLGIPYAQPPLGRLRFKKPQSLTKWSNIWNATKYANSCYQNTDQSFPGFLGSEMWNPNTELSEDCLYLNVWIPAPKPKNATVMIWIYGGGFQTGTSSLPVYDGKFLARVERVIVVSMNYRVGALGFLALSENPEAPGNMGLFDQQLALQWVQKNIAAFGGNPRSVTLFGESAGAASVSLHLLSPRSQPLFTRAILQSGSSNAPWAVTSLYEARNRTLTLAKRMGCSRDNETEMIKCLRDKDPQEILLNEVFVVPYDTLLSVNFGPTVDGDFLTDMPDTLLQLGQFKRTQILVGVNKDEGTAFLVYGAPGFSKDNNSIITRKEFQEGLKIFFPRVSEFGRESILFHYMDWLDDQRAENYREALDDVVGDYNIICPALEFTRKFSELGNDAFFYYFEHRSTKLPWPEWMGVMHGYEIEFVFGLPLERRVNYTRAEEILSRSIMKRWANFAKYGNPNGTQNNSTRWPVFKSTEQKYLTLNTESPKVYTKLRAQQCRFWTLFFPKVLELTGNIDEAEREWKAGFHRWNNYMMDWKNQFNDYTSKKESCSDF
Outline: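 Enzyme stocks (commercial eel AChE, human recombinant AChE or horse serum BChE) at 0.0075 U/mL in 100 mM potassium phosphate, pH 7.4, added to start the reaction. Acetylthiocholine chloride 1 mM and DTNB 0.5 mM final. Compounds were taken from 5 mg/mL methanol stocks and serially diluted in buffer, with methanol blanks. IC50 reported as mean ± SEM of at least three repeats.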

Chain of Acetylcholinesterase (Homo sapiens, UniProt P22303) (P22303 whole entry): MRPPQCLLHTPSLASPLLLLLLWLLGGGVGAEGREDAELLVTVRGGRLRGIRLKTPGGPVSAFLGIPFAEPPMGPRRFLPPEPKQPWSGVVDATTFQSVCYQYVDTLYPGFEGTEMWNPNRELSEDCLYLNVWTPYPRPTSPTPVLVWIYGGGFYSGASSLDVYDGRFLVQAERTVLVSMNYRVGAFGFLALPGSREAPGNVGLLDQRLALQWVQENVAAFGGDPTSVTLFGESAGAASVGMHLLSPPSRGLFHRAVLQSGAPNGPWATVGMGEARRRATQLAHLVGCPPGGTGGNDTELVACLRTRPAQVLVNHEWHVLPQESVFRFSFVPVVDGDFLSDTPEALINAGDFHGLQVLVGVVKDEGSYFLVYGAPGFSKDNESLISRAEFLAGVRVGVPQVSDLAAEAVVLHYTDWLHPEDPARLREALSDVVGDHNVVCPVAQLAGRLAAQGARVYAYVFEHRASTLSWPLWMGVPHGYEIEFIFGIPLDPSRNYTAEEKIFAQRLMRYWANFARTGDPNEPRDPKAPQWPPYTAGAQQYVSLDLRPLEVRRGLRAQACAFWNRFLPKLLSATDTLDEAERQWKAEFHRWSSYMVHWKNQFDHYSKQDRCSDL

COc1cc2c3c(c1O)-c1c(cccc1OC)C[C@@H]3[N+](C)(C)CC2
Not Active: IC50 (Acetylcholinesterase [1]) | Ki (Acetylcholinesterase [1]) | IC50 (Acetylcholinesterase [2]) | Ki (Acetylcholinesterase [2])

COc1cc(C[C@H]2c3cc(O)c(OC)cc3CC[N+]2(C)C)ccc1O
Not Active: Ki (Cholinesterase) | IC50 (Acetylcholinesterase [1]) | Ki (Acetylcholinesterase [1]) | IC50 (Acetylcholinesterase [2]) | Ki (Acetylcholinesterase [2])

O=[N+]([O-])CCc1ccc(O[C@@H]2O[C@H](CO[C@@H]3OC[C@@H](O)[C@H](O)[C@H]3O)[C@@H](O)[C@H](O)[C@H]2O)cc1
Not Active: IC50 (Cholinesterase) | Ki (Cholinesterase) | IC50 (Acetylcholinesterase [1]) | Ki (Acetylcholinesterase [1]) | IC50 (Acetylcholinesterase [2]) | Ki (Acetylcholinesterase [2])

COc1cc2c(cc1O)[C@H](Cc1ccc(OC)c(OC)c1)[N+](C)(C)CC2
Not Active: Ki (Cholinesterase) | IC50 (Acetylcholinesterase [1]) | Ki (Acetylcholinesterase [1]) | IC50 (Acetylcholinesterase [2]) | Ki (Acetylcholinesterase [2])

COc1cc2c3c(c1O)-c1c(cccc1OC)C[C@@H]3N(C)CC2
Not Active: IC50 (Acetylcholinesterase [1]) | Ki (Acetylcholinesterase [1])

COC1=C[C@]23CCN(C)[C@H](Cc4ccc(OC)c(O)c42)C3=CC1=O [SALUTARIDINE]
Not Active: Ki (Cholinesterase) | IC50 (Acetylcholinesterase [1]) | Ki (Acetylcholinesterase [1]) | IC50 (Acetylcholinesterase [2]) | Ki (Acetylcholinesterase [2])
